How the values were obtained:
[1] = target: T1, Tyrosine-protein phosphatase non-receptor type 11 (Homo sapiens, UniProt Q06124); assay: Inhibition of recombinant SHP2 (unknown origin) using pNPP as substrate by spectrophotometric method
T1 sequence (Q06124 whole entry): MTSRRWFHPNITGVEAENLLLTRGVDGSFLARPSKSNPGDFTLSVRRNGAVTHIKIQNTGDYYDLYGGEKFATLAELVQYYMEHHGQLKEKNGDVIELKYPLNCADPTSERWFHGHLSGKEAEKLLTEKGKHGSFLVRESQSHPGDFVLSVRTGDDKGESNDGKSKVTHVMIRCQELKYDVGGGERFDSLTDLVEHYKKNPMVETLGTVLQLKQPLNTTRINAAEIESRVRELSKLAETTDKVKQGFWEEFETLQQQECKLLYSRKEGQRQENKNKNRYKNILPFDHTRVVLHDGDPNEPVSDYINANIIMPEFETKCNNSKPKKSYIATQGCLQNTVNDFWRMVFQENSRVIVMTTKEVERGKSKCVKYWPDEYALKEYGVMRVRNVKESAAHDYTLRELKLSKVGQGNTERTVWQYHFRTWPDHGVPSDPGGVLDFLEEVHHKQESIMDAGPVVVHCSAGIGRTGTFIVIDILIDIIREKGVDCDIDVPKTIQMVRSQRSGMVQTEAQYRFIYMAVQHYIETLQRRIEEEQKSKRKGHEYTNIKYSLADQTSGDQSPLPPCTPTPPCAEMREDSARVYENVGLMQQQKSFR
Outline: (§1)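 Recombinant PTP prepared in-house, assayed with pNPP substrate in 50 mM 3,3-dimethylglutarate buffer pH 7.0 containing 1 mM EDTA and 150 mM NaCl at 25 °C, in 96-well format. p-Nitrophenol product was quantified by absorbance at 405 nm. Non-enzymatic pNPP hydrolysis was corrected using a no-enzyme control.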

[2] = target: T2, Tyrosine-protein phosphatase non-receptor type 22 (Homo sapiens, UniProt Q9Y2R2); assay: Inhibition of recombinant LYP (unknown origin) using pNPP as substrate by spectrophotometric method; outline: as §1
T2 sequence (Q9Y2R2 whole entry): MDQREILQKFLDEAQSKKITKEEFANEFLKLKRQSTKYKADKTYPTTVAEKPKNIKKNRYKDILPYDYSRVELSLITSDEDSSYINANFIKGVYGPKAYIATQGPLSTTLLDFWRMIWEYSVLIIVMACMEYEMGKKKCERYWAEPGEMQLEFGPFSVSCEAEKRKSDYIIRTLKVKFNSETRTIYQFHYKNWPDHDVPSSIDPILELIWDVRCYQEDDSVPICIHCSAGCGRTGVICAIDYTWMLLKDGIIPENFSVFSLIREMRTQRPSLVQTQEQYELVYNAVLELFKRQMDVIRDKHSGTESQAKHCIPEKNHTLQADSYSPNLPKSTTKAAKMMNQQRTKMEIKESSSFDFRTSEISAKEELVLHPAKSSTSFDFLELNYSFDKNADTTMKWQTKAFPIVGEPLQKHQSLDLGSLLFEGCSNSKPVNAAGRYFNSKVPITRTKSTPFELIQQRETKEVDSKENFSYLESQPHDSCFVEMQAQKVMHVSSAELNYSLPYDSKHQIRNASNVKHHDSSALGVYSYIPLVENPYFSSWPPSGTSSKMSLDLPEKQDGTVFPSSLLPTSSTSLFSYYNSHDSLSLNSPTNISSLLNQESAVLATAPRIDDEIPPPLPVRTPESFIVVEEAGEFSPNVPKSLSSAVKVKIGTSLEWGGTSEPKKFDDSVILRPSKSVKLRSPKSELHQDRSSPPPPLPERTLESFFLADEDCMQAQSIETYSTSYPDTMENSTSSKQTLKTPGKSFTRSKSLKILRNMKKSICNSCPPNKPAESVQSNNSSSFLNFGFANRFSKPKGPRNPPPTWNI

[3] = target: T3, Receptor-type tyrosine-protein phosphatase C (Homo sapiens, UniProt P08575); assay: Inhibition of recombinant CD45 (unknown origin) using pNPP as substrate by spectrophotometric method; outline: as §1
T3 sequence (P08575 whole entry): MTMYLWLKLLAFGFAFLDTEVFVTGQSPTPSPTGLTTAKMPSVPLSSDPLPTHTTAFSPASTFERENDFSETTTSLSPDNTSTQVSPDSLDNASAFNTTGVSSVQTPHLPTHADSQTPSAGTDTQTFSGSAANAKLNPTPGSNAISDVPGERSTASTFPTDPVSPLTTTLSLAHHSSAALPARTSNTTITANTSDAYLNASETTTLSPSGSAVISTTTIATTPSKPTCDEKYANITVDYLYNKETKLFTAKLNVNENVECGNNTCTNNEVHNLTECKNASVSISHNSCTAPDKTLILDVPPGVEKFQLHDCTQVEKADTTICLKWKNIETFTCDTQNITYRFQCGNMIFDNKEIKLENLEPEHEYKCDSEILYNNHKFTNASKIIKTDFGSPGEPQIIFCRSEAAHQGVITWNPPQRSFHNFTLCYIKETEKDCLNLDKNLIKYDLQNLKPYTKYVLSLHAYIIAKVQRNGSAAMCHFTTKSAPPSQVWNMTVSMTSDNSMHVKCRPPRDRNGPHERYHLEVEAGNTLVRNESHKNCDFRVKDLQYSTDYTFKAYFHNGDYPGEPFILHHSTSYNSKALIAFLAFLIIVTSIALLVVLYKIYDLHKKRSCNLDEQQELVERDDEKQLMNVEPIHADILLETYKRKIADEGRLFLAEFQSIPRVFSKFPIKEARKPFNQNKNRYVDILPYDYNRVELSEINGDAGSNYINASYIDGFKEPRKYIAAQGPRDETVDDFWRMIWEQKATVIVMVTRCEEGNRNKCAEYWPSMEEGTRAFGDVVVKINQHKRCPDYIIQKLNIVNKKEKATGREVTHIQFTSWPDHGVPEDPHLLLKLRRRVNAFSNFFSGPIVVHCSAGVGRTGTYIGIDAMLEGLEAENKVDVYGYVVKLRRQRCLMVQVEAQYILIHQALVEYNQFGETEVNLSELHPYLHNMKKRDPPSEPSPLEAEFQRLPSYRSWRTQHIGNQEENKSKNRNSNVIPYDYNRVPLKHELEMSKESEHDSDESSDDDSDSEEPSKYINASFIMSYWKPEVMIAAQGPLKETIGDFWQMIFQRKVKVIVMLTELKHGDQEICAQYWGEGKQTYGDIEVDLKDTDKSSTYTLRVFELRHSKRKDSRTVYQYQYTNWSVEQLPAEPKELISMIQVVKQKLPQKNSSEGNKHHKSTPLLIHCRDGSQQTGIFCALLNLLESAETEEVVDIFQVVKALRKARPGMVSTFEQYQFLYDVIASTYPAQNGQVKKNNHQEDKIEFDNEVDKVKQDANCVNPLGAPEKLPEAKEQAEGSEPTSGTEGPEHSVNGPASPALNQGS

[4] = target: T4, Tyrosine-protein phosphatase non-receptor type 1 (Homo sapiens, UniProt P18031); assay: Inhibition of recombinant PTP1B (unknown origin) using pNPP as substrate by spectrophotometric method; outline: as §1
T4 sequence (P18031 whole entry): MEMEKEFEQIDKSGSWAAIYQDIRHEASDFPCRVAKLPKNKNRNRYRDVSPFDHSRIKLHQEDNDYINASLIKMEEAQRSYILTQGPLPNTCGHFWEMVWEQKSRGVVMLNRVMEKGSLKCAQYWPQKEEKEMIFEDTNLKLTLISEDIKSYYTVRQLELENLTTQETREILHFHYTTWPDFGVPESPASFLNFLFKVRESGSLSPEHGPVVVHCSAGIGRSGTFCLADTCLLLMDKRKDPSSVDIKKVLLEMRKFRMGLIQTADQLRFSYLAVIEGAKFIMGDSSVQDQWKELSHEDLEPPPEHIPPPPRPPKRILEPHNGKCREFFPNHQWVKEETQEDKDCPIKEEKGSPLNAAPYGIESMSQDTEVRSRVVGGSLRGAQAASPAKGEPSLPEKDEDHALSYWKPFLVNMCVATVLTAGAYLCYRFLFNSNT

[5] = target: Tyrosine-protein phosphatase non-receptor type 13 (Homo sapiens, UniProt Q12923); assay: Inhibition of recombinant FAP1 (unknown origin) using pNPP as substrate by spectrophotometric method; outline: as §1
[6] = Inhibition of recombinant Mycobacterium tuberculosis PTPB using pNPP as substrate by spectrophotometric method
Outline: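 Recombinant enzyme made in-house. Substrate pNPP in 50 mM 3,3-dimethylglutarate buffer, pH 7.0, with 1 mM EDTA and 150 mM NaCl, at 25 °C, screened in 96-well format. p-Nitrophenol product read at 405 nm. Non-enzymatic pNPP hydrolysis was corrected using a control without enzyme.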

Chain of Tyrosine-protein phosphatase non-receptor type 13 (Q12923 whole entry): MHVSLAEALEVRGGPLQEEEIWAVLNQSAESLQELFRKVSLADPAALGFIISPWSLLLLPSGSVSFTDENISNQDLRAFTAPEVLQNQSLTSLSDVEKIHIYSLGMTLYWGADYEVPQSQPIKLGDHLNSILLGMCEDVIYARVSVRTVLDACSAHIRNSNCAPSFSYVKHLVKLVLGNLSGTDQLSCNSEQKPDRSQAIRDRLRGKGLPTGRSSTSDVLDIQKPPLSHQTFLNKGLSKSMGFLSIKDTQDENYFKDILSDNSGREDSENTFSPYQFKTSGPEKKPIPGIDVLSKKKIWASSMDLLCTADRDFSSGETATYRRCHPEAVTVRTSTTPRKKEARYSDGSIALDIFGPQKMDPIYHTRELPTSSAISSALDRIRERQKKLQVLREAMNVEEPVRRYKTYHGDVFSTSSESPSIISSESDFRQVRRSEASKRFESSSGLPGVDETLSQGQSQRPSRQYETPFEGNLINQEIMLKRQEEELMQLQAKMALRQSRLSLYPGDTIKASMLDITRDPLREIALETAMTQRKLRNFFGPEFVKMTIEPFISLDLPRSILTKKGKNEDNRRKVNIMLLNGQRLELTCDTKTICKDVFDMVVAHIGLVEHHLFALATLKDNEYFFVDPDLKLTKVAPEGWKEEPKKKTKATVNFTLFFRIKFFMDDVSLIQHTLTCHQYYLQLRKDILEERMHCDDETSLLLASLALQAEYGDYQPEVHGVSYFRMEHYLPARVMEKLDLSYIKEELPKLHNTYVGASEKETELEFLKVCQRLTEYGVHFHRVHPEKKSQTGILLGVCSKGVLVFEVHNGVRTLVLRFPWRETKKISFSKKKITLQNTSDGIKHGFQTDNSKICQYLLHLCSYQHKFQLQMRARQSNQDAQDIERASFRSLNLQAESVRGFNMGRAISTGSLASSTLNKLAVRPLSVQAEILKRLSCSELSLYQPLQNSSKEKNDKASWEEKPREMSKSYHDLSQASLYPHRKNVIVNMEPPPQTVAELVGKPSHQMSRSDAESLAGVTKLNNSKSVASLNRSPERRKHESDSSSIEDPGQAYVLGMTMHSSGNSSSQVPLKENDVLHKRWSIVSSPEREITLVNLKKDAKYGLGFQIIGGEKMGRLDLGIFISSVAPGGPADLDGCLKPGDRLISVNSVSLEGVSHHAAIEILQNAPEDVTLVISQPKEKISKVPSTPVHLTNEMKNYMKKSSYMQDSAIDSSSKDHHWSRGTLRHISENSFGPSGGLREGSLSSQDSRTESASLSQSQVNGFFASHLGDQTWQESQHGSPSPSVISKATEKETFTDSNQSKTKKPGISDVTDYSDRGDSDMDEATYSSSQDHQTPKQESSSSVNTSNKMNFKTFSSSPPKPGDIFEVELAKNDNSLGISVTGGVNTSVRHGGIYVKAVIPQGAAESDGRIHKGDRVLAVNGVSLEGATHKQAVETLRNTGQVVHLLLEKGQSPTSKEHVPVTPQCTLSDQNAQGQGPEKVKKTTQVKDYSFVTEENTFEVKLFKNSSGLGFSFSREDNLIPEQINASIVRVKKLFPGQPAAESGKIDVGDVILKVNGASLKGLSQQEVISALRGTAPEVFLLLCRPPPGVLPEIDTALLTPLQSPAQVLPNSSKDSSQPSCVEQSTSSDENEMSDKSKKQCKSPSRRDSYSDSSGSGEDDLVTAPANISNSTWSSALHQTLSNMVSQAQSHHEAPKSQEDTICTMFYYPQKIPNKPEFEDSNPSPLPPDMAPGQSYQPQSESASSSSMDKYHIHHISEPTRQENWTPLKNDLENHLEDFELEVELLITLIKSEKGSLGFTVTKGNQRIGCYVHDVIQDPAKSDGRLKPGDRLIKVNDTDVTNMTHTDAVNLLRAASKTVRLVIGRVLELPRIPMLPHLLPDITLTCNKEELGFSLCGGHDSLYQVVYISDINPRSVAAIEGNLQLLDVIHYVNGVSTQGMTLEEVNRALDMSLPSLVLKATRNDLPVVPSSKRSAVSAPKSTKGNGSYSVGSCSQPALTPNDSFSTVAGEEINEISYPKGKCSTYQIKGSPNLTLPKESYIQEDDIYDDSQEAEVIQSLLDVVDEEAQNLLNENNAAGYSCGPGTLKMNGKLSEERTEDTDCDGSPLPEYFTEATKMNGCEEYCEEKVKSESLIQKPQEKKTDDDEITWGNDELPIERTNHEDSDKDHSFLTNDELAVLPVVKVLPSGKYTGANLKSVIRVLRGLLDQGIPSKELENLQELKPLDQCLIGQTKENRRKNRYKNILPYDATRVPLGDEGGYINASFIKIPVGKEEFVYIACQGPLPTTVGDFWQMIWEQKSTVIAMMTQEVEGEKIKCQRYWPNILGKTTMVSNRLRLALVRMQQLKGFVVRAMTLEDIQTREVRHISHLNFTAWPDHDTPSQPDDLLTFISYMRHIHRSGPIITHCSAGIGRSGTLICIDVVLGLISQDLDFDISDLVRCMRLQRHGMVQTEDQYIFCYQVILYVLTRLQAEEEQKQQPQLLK

**Q.** With `O=C(COc1ccc2cc(C(O)(C(F)(F)F)C(F)(F)F)c(O)cc2c1)Nc1ccc(-c2ccccc2)cc1` as the molecule, how does the IC50 [1] read?
**A.** 3.5 µM

**Q.** And the IC50 [2]?
**A.** > 20 µM

**Q.** What about the IC50 [3] of the same molecule?
**A.** 3.4 µM

**Q.** And the IC50 [4]?
**A.** > 20 µM

**Q.** What about the IC50 [5] of the same molecule?
**A.** 2.8 µM

**Q.** What about the IC50 [6] of the same molecule?
**A.** 4.8 µM

**Q.** With `Oc1cc(-c2ccccc2)ccc1C(O)(C(F)(F)F)C(F)(F)F` as the molecule, how does the IC50 [1] read?
**A.** > 500 µM

**Q.** And the IC50 [2]?
**A.** > 500 µM

**Q.** What about the IC50 [3] of the same molecule?
**A.** > 500 µM

**Q.** And the IC50 [4]?
**A.** > 500 µM

**Q.** What about the IC50 [5] of the same molecule?
**A.** > 500 µM

**Q.** What about the IC50 [6] of the same molecule?
**A.** > 500 µM

**Q.** Which IC50 [1] does the source give for `Cc1ccc(O)c(C(O)(C(F)(F)F)C(F)(F)F)c1` here?
**A.** 202 µM

**Q.** What about the IC50 [2] of the same molecule?
**A.** 303 µM

**Q.** And the IC50 [3]?
**A.** 207 µM

**Q.** What about the IC50 [4] of the same molecule?
**A.** 360 µM

**Q.** What about the IC50 [5] of the same molecule?
**A.** 454 µM

**Q.** What about the IC50 [6] of the same molecule?
**A.** 180 µM

**Q.** For `Oc1cc2ccccc2cc1C(O)(C(F)(F)F)C(F)(F)F`, which IC50 [1] is on record?
**A.** 115 µM

**Q.** What about the IC50 [2] of the same molecule?
**A.** 134 µM

**Q.** What about the IC50 [3] of the same molecule?
**A.** 112 µM

**Q.** What about the IC50 [4] of the same molecule?
**A.** 260 µM

**Q.** What about the IC50 [5] of the same molecule?
**A.** 128 µM

**Q.** What about the IC50 [6] of the same molecule?
**A.** 106 µM

**Q.** Which results are given for `O=C(COc1ccc2cc(C(O)(C(F)(F)F)C(F)(F)F)c(O)cc2c1)N1c2ccccc2Sc2ccccc21`?
**A.** IC50 [1]: 3.2 µM; IC50 [2]: 3.4 µM; IC50 [3]: 2.8 µM; IC50 [4]: 6.6 µM; IC50 [5]: 2.2 µM; IC50 [6]: 2.9 µM
